Experimental data from ChEMBL document CHEMBL1145964, “Antineoplastic agents. 487. Synthesis and biological evaluation of the antineoplastic agent 3,4-methylenedioxy-5,4'-dimethoxy-3'-amino-Z-stilbene and derived amino acid amides” (J Med Chem, 2003).
In brackets after ≈: the same amount, converted by molar mass. Several values for one entry are separate records, joined by “and”; a condition that tells them apart may be missing. Identical values can stand only once.

Columns and labels:
[1] = target: Tubulin alpha chain (Sus scrofa) (UniProt P02550); test: Percent inhibitory activity (100 uM) against colchicine binding to tubulin […]; conditions: Homo sapiens
Chain of Tubulin alpha chain (Sus scrofa) (P02550 whole entry, looked up): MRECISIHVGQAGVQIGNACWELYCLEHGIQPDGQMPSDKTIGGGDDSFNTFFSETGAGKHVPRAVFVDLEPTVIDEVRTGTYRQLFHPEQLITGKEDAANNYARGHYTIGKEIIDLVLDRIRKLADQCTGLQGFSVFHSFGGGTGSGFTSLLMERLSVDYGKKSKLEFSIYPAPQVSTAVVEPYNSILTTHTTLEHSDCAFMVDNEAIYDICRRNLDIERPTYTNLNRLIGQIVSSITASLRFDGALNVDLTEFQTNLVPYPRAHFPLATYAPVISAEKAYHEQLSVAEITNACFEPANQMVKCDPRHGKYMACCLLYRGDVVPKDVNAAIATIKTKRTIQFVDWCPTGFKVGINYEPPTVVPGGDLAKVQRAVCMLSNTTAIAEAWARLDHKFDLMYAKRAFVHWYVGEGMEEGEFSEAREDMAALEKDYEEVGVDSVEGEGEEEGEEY
Outline: (§1)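 Cell-free colchicine-binding test: reaction mixtures held 1.0 µM tubulin, 5.0 µM [³H]colchicine and inhibitor at the stated level; percent inhibition of radiolabel binding recorded.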

[2] = Inhibitory activity against prostate DU145 cell line; format: functional; conditions: Homo sapiens, DU-145
[3] = Inhibitory activity against pancreatic BXPC-3 cell line; format: functional; conditions: Homo sapiens
[4] = target: Tubulin alpha chain (Sus scrofa) (UniProt P02550); test: Percent inhibitory activity (20 uM) against colchicine binding to tubulin […]; conditions: Homo sapiens; outline: as §1
[5] = Inhibitory activity against CNS SF-295 cell line; format: functional; conditions: Homo sapiens
[6] = test system: MCF7; test: Mitotic index in MCF-7 breast cancer cells was determined; format: functional, Homo sapiens
[7] = test system: MCF7; test: Inhibitory activity against breast MCF-7 cell line; format: functional; conditions: Homo sapiens
[8] = test system: P388; test: Inhibitory activity against leukemia P388 cell line; format: functional; conditions: Mus musculus, read-out: ED50 (the source's name)
[9] = test system: Tubulin; test: Inhibitory activity against tubulin (1.0 mg/mL) assembly was determined; conditions: Homo sapiens
[10] = Inhibitory activity against lung NSC NCI-H460 cell line; format: functional; conditions: Homo sapiens
[11] = Inhibitory activity against colon KM2OL2 cell line; format: functional; conditions: Homo sapiens
[12] = organism: Mus musculus; test: Inhibitory activity against murine colon 26 adenocarcinoma cell; format: functional
[13] = target: Tubulin alpha chain (Sus scrofa) (UniProt P02550); test: Percent inhibitory activity (5 uM) against colchicine binding to tubulin […]; conditions: Homo sapiens
Outline: (§2)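 Binding of [³H]colchicine to purified tubulin, not a cell assay: reaction mixtures held 1.0 µM tubulin, 5.0 µM [³H]colchicine and test compound at 2 or 5 µM as indicated. Read-out is percent inhibition of colchicine binding.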

[14] = target: Tubulin alpha chain (Sus scrofa) (UniProt P02550); test: Percent inhibitory activity (2 uM) against colchicine binding to tubulin […]; conditions: Homo sapiens; outline: as §2
[15] = target: Tubulin alpha chain (Sus scrofa) (UniProt P02550); test: Percent inhibitory activity (5 uM) against colchicine binding to […]; conditions: Homo sapiens
[16] = Inhibitory activity against prostate DU145; format: functional; conditions: Homo sapiens, DU-145, Prostate gland
[17] = test system: Tubulin; test: Inhibitory activity against tubulin (1.0 mg/mL) assembly was determined; conditions: Homo sapiens; remark: listed apart in the source
[18] = test system: MCF7; test: Inhibitory activity against breast cancer cell line MCF-7; format: functional; conditions: Homo sapiens
[19] = Inhibitory activity against pancreatic cell line BXPC-3; format: functional; conditions: Homo sapiens

| SMILES | inhibition [1] [%] | inhibition [4] [%] | GI50 [7] [µg/mL] | EC50 [8] [µg/mL] | IC50 [9] [µM] | IC50 [17] [µM] | GI50 [18] [µg/mL] | GI50 [2] [µg/mL] | GI50 [3] [µg/mL] | GI50 [5] [µg/mL] | Mitotic index [6] | GI50 [10] [µg/mL] | GI50 [11] [µg/mL] | IC50 [12] [µM] | inhibition [13] [%] | inhibition [14] | inhibition [15] [%] | GI50 [16] [µg/mL] | GI50 [19] [µg/mL] |
| --- | --- | --- | --- | --- | --- | --- | --- | --- | --- | --- | --- | --- | --- | --- | --- | --- | --- | --- | --- |
| COc1ccc(/C=C\c2cc(OC)c(OC)c(OC)c2)cc1O [COMBRETASTATIN A4] | – | – | – | – | 2.1 | – | – | – | – | – | 57 | – | – | 0.018 | – | – | – | – | – |
| COc1ccc(/C=C/c2cc(OC)c3c(c2)OCO3)cc1P(=O)([O-])O.[Na+] | – | – | 0.045 | 0.025 | – | – | – | 0.053 | 2.1 | 0.042 | – | 0.41 | 3.8 | – | – | – | – | – | – |
| COc1ccc(/C=C\c2cc(OC)c3c(c2)OCO3)cc1NC(=O)CN | 66 | 31 | 0.014 (≈ 0.0393 µM) | 0.0199 (≈ 0.0558 µM) | > 40 | – | – | 0.0028 (≈ 0.00786 µM) | 0.025 (≈ 0.0702 µM) | 0.059 (≈ 0.166 µM) | 52 | 0.0042 (≈ 0.0118 µM) | 0.012 (≈ 0.0337 µM) | – | – | – | – | – | – |
| COc1ccc(/C=C\c2cc(OC)c3c(c2)OCO3)cc1NC(=O)C(N)Cc1ccccc1 (stereo not given) | 16 | – | 0.044 (≈ 0.0985 µM) | 0.0585 (≈ 0.131 µM) | > 40 | – | – | 0.04 (≈ 0.0896 µM) | 0.2 (≈ 0.448 µM) | 1.7 (≈ 3.81 µM) | 52 | 0.044 (≈ 0.0985 µM) | 0.034 (≈ 0.0761 µM) | – | – | – | – | – | – |
| COc1ccc(/C=C\c2cc(OC)c3c(c2)OCO3)cc1N [listing 1 of 2 here] | – | – | – | – | – | – | – | – | – | – | – | – | – | – | 94 | 84% and 87% | 95 | – | – |
| COc1ccc(/C=C\c2cc(OC)c3c(c2)OCO3)cc1N.Cl | – | – | 0.0042 | 0.0388 | – | – | – | 0.0082 | 0.075 | 0.0082 | – | 0.0057 | 0.035 | – | – | – | – | – | – |
| COc1ccc(/C=C\c2cc(OC)c(OC)c(OC)c2)cc1N | – | – | – | – | – | – | – | – | – | – | – | – | – | 0.0051 | – | – | – | – | – |
| COc1ccc(/C=C\c2cc(OC)c3c(c2)OCO3)cc1N [listing 2 of 2 here] | – | – | 0.0047 (≈ 0.0157 µM) | – | 3.1 | – | – | – | – | – | – | 0.005 (≈ 0.0167 µM) | – | – | – | – | – | – | – |
| COc1ccc(/C=C\c2cc(OC)c3c(c2)OCO3)cc1O [Combretastatin A-2] | – | – | 0.0042 (≈ 0.014 µM) | 0.016 (≈ 0.0533 µM) | – | – | – | 0.0054 (≈ 0.018 µM) | 0.014 (≈ 0.0466 µM) | 0.0083 (≈ 0.0276 µM) | – | 0.043 (≈ 0.143 µM) | 0.47 (≈ 1.57 µM) | – | 92 | 79% | – | – | – |
| COc1ccc(/C=C\c2cc(OC)c3c(c2)OCO3)cc1NC(=O)C(N)CS (stereo not given) | 15 | – | 0.05 (≈ 0.124 µM) | 0.332 (≈ 0.825 µM) | > 40 | – | – | 0.0046 (≈ 0.0114 µM) | 0.2 (≈ 0.497 µM) | 0.037 (≈ 0.0919 µM) | 42 | 0.032 (≈ 0.0795 µM) | 0.055 (≈ 0.137 µM) | – | – | – | – | – | – |
| COc1ccc(/C=C\c2cc(OC)c3c(c2)OCO3)cc1NC(=O)C(N)Cc1ccc(O)cc1 (stereo not given) | 19 | – | 0.035 (≈ 0.0757 µM) | 0.0475 (≈ 0.103 µM) | > 40 | – | – | 0.018 (≈ 0.0389 µM) | 0.0067 (≈ 0.0145 µM) | 0.0097 (≈ 0.021 µM) | 44 | 0.012 (≈ 0.0259 µM) | 0.022 (≈ 0.0476 µM) | – | – | – | – | – | – |

Further lines, with some results ahead:

| inhibition [1] [%] | inhibition [4] [%] | GI50 [7] [µg/mL] | EC50 [8] [µg/mL] | IC50 [9] [µM] | IC50 [17] [µM] | GI50 [18] [µg/mL] | SMILES | GI50 [2] [µg/mL] | GI50 [3] [µg/mL] | GI50 [5] [µg/mL] | Mitotic index [6] | GI50 [10] [µg/mL] | GI50 [11] [µg/mL] | IC50 [12] [µM] | inhibition [13] [%] | inhibition [14] | inhibition [15] [%] | GI50 [16] [µg/mL] | GI50 [19] [µg/mL] |
| --- | --- | --- | --- | --- | --- | --- | --- | --- | --- | --- | --- | --- | --- | --- | --- | --- | --- | --- | --- |
| 64 | 22 | 0.017 (≈ 0.044 µM) | 0.172 (≈ 0.445 µM) | > 40 | – | – | COc1ccc(/C=C\c2cc(OC)c3c(c2)OCO3)cc1NC(=O)C(N)CO (stereo not given) | 0.014 (≈ 0.0362 µM) | 0.027 (≈ 0.0699 µM) | 0.049 (≈ 0.127 µM) | 35 | 0.042 (≈ 0.109 µM) | 0.019 (≈ 0.0492 µM) | – | – | – | – | – | – |
| 14 | – | 0.037 (≈ 0.0929 µM) | 0.306 (≈ 0.768 µM) | > 40 | – | – | COc1ccc(/C=C\c2cc(OC)c3c(c2)OCO3)cc1NC(=O)C(N)C(C)C (stereo not given) | 0.036 (≈ 0.0903 µM) | 0.012 (≈ 0.0301 µM) | 0.055 (≈ 0.138 µM) | 48 | 0.064 (≈ 0.161 µM) | 0.019 (≈ 0.0477 µM) | – | – | – | – | – | – |
| 16 | – | 0.035 (≈ 0.0721 µM) | 0.0653 (≈ 0.134 µM) | > 40 | – | – | COc1ccc(/C=C\c2cc(OC)c3c(c2)OCO3)cc1NC(=O)C(N)Cc1c[nH]c2ccccc12 (stereo not given) | 0.04 (≈ 0.0824 µM) | 0.044 (≈ 0.0906 µM) | 0.042 (≈ 0.0865 µM) | 57 | 0.053 (≈ 0.109 µM) | 0.018 (≈ 0.0371 µM) | – | – | – | – | – | – |
| – | – | – | 0.227 (≈ 0.689 µM) | – | 0.39 | 0.36 (≈ 1.09 µM) | COc1ccc(/C=C\c2cc(OC)c3c(c2)OCO3)cc1[N+](=O)[O-] | – | – | 0.33 (≈ 1 µM) | – | 0.35 (≈ 1.06 µM) | 0.45 (≈ 1.37 µM) | – | – | – | – | 0.64 (≈ 1.94 µM) | 0.38 (≈ 1.15 µM) |
| – | – | > 10 | > 10 | – | – | – | COc1ccc(/C=C/c2cc(OC)c3c(c2)OCO3)cc1[N+](=O)[O-] | > 10 | > 10 | 4.6 (≈ 14 µM) | – | > 10 | > 10 | – | – | – | – | – | – |
